Reference: publication PMC7101055 (ACS Chemical Neuroscience, 2020)
Entries after “also recorded” stand apart in the source; their conditions may differ. Read-outs that look alike come from different tables or passages of the source.

Experiments:
[1] = pH 7.2; cited from earlier work
[2] = 1PE photolysis at 365 and 405 nm; format: physicochemical; conditions: for Φu(365) quantum yield of photolysis / sensitivity (ε365Φu): 365 nm; for Φu(365) quantum yield of photolysis / Φu(405) quantum yield of photolysis: 0.1 mM in KMOPS buffer; for Φu(365) quantum yield of photolysis / sensitivity (ε365Φu) / Φu(405) quantum yield of photolysis / sensitivity (ε405Φu): pH 7.2; for sensitivity (ε365Φu) / sensitivity (ε405Φu): KMOPS buffer; for Φu(405) quantum yield of photolysis / sensitivity (ε405Φu): 405 nm; for yield of DA or sulpiride released (365 nm): photolysis at 365 nm; for yield of DA or sulpiride released (365 nm) / yield of DA or sulpiride released (405 nm): measured by HPLC, KMOPS pH 7.2; for yield of DA or sulpiride released (405 nm): photolysis at 405 nm
Outline: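 Test compound at 0.1 mM in KMOPS buffer (100 mM KCl, 10 mM MOPS, adjusted to pH 7.2 with KOH), irradiated with one-photon light. Released dopamine quantified by HPLC to give chemical yield.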

2-photon excitation = format: physicochemical; conditions: excitation at 740 nm, KMOPS buffer pH 7.2
Outline: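 Two-photon uncaging of test compound in KMOPS buffer (100 mM KCl and 10 mM MOPS, brought to pH 7.2 with KOH), with excitation at 740 nm.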

[3] = UV-vis spectra in KMOPS buffer pH 7.2; format: physicochemical; conditions: for ε365 / ε405: 0.1 mM in KMOPS buffer; for ε365: 365 nm; for ε405: 405 nm; for λmax: 0.1 mM solution in KMOPS buffer
[4] = Spontaneous hydrolysis in the dark, buffer, by HPLC; format: physicochemical; conditions: 100-μM solution in KMOPS buffer pH 7.2, HPLC
[5] = biological target: T1, D2 receptors on substantia nigra dopamine neurons (Mus musculus, UniProt P61168); format: cell-based; conditions: CyHQ-sulpiride 5 μM, 1 s flash; quinpirole 300 nM or dopamine 1 μM
[6] = biological target: T1, D2 receptors on substantia nigra dopamine neurons; format: cell-based
D2 receptor = conditions: cited from earlier work
rat D2 receptors = conditions: cited from earlier work
human D2 receptors = conditions: cited from earlier work

T1 sequence (P61168 whole entry): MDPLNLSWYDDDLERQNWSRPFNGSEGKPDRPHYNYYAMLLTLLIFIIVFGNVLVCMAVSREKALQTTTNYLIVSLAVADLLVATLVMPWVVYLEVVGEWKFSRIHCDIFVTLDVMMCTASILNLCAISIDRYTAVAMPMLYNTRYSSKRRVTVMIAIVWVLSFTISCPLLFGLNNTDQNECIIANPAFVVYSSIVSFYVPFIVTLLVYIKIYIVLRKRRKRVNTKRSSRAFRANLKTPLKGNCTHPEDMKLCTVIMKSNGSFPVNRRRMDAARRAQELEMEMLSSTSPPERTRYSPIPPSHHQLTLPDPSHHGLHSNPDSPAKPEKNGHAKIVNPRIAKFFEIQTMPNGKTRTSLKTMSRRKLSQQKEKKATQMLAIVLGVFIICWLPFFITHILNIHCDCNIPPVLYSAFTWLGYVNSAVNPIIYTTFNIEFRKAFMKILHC

Compound | Φu(365) quantum yield of photolysis [2] | sensitivity (ε365Φu) [2] | Φu(405) quantum yield of photolysis [2] | sensitivity (ε405Φu) [2] | yield of DA or sulpiride released (365 nm) [2] | yield of DA or sulpiride released (405 nm) [2] | δu 2-photon uncaging action cross-section (2-photon excitation) | ε365 [3] | ε405 [3] | λmax [3] | dark stability: no spontaneous hydrolysis in the dark observed within the time given [4] | further results
COc1cc(C(Oc2ccc(CNC(=O)CCCC/C=C/C(C)C)cc2OC)C(=O)O)c([N+](=O)[O-])cc1OC (stereo not drawn) | – | – | – | – | – | – | – | – | – | – | – | decomposition in the dark in 24 h [1]: 1.7%
N#Cc1c(O)ccc2ccc(COc3ccc(CCN)cc3OCc3ccc4ccc(O)c(C#N)c4n3)nc12 [(CyHQ)2-O,O-DA, 2,2′-(((4-(2-Aminoethyl)-1,2-phenylene)bis(oxy))bis(methylene))bis(7-hydroxyquinoline-8-carbonitrile)] | 0.19 | 1044 | 0.19 | 61 | 16% | 15% | 0.12 GM | 5480 M^–1 cm^–1 | 324 M^–1 cm^–1 | 364 nm | 100 h | chemical yield of dopamine ([2]; range over 365 and 405 nm photolysis): 15–16%; photochemical quantum yield ([2]; wavelength not stated in the sentence (1PE)): 0.19
NCCc1ccc(O)c(O)c1 [dopamine] | – | – | – | – | – | – | – | – | – | – | – | time constant of decay τ of D2 current after CyHQ-sulpiride photolysis [5]: 307 ms; rise time of current from 10 to 90% of the peak ([6]; iontophoretically applied dopamine (1 M, 10 ms 100 nA pulse)): 270 ms; rise time of current from 10 to 90% of the peak ([6]; synaptically released dopamine (IPSC, single stimulation)): 141 ms; koff (D2 receptor): 1.69 min^–1
CCN1CCCC1CNC(=O)c1cc(S(N)(=O)=O)ccc1OC (stereo not drawn) [sulpiride] | – | – | – | – | – | – | – | – | – | – | – | effect on CyHQ-O-DA flash response ([6]; sulpiride 500 nM, CyHQ-O-DA 150 μM): all response was blocked; reversal of the dark current produced by CyHQ-O-DA ([6]; sulpiride 1 μM, CyHQ-O-DA 1 mM in the dark): unable to fully reverse the effect; Ki (rat D2 receptors): 6.9 nM; Ki (human D2 receptors): 9.4 nM
(8-Cyano-7-hydroxyquinolin-2-yl)methyl(3,4-dihydroxyphenethyl)carbamate [CyHQ-N-DA] | 0.19 | 1283 | 0.20 | 50 | 60% | 49% | did not photolyze through 2PE; also recorded: n.p. ^c | 6700 M^–1 cm^–1 | 251 M^–1 cm^–1 | 364 nm | 24 h | –
